From ChEMBL document CHEMBL3526146, “In vitro and in vivo metabolism and pharmacokinetics of BMS-562086, a potent and orally bioavailable corticotropin-releasing factor-1 receptor antagonist” (Drug Metab Dispos, 2012)

Key:
[1] = Drug metabolism in rat hepatocytes assessed as DPH-124921 metabolite level at 25 uM after 3 hrs by LC-MS/MS analysis; format: ADME, cell-based, Hepatocyte
Summary of the method: (§1)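 Hepatocytes checked for viability by trypan blue exclusion, then diluted in Krebs-Henseleit buffer to 1.0 × 10^6 cells/ml. Incubated in duplicate with 25 µM compound at 37°C for 3 h on an orbital shaker (80 rpm) under 95/5 O2/CO2. Negative control had no cells. Stopped with ice-cold acetonitrile, sonicated, centrifuged; supernatant analysed by LC/MS/MS.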

[2] = Drug metabolism in beagle dog hepatocytes assessed as DPH-124921 metabolite level at 25 uM after 3 hrs by LC-MS/MS analysis; format: ADME, cell-based, Canis lupus familiaris, Hepatocyte
Summary of the method: (§2)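 Mouse, rat, dog, monkey and human hepatocytes (trypan blue viability checked) at 1.0×10^6 cells/ml in Krebs-Henseleit buffer were incubated with 25 µM compound, in duplicate. Conditions were 37°C, 95/5 O2/CO2, orbital shaking, 3 h. 7-Ethoxycoumarin and 7-hydroxycoumarin (100 µM) served as positive controls, with a cell-free negative control. Reactions were quenched with ice-cold acetonitrile, then sonicated and centrifuged; supernatants were analysed by LC/MS/MS.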

[3] = Drug metabolism in cynomolgus monkey cryopreserved hepatocytes assessed as DPH-124921 metabolite level at 25 uM after 3 hrs by LC-MS/MS analysis; format: ADME, cell-based, Macaca fascicularis, Hepatocyte; summary of the method: as §2
[4] = Drug metabolism in mouse hepatocytes assessed as BMS-572273 metabolite level at 25 uM after 3 hrs by LC-MS/MS analysis; format: ADME, cell-based, Hepatocyte; summary of the method: as §1
[5] = Drug metabolism in rat hepatocytes assessed as BMS-572273 metabolite level at 25 uM after 3 hrs by LC-MS/MS analysis; format: ADME, cell-based, Hepatocyte; summary of the method: as §1
[6] = Drug metabolism in cynomolgus monkey cryopreserved hepatocytes assessed as BMS-572273 metabolite level at 25 uM after 3 hrs by LC-MS/MS analysis; format: ADME, cell-based, Macaca fascicularis, Hepatocyte; summary of the method: as §2
[7] = Drug metabolism in human cryopreserved hepatocytes assessed as BMS-572273 metabolite level at 25 uM after 3 hrs by LC-MS/MS analysis; format: ADME, cell-based, Hepatocyte; summary of the method: as §1
[8] = Drug metabolism in mouse liver microsomes at 100 uM after 1 hr in presence of NADPH; format: ADME
Summary of the method: (§3)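 Liver microsomes (1 mg/ml protein) in 100 mM phosphate buffer with 100 µM test compound. Reaction started by adding NADPH (1 mM), then run at 37°C for 1 h in a shaking water bath, in duplicate. Controls lacked microsomal protein or NADPH; 7-ethoxycoumarin (100 µM) was the positive control. Metabolites identified by LC/MS/MS.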

Liver microsome [9] = test: Drug metabolism in dog liver microsomes at 100 uM after 1 hr in presence of NADPH; format: ADME, Canis lupus familiaris; summary of the method: as §3
[10] = Drug metabolism in cynomolgus monkey liver microsomes at 100 uM after 1 hr in presence of NADPH; format: ADME, Macaca fascicularis
Summary of the method: (§4)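 Mouse, rat, dog, monkey and human liver microsomes (1 mg/ml protein) were incubated with 100 µM compound in 100 mM phosphate buffer. Reactions were started with 1 mM NADPH and run 1 h at 37°C in duplicate. Controls lacked protein or NADPH, plus a 7-ethoxycoumarin (100 µM) positive control. Metabolites were identified by LC/MS/MS.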

Liver microsome [11] = test: Drug metabolism in human liver microsomes at 100 uM after 1 hr in presence of NADPH; format: ADME; summary of the method: as §3
[12] = Drug metabolism in mouse liver microsomes assessed as DPH-123554 metabolite level at 100 uM after 1 hr in presence of NADPH; format: ADME; summary of the method: as §3
Liver microsome [13] = test: Drug metabolism in rat liver microsomes assessed as DPH-123554 metabolite level at 100 uM after 1 hr in presence of NADPH; format: ADME; summary of the method: as §3
Liver microsome [14] = test: Drug metabolism in beagle dog liver microsomes assessed as DPH-123554 metabolite level at 100 uM after 1 hr in presence of NADPH; format: ADME, Canis lupus familiaris; summary of the method: as §4
[15] = Drug metabolism in cynomolgus monkey liver microsomes assessed as DPH-123554 metabolite level at 100 uM after 1 hr in presence of NADPH; format: ADME, Macaca fascicularis; summary of the method: as §4
Liver microsome [16] = test: Drug metabolism in human liver microsomes assessed as DPH-123554 metabolite level at 100 uM after 1 hr in presence of NADPH; format: ADME; summary of the method: as §3
[17] = Drug metabolism in mouse liver microsomes assessed as DPH-124921 metabolite level at 100 uM after 1 hr in presence of NADPH; format: ADME; summary of the method: as §3
[18] = Drug metabolism in mouse liver microsomes assessed as BMS-572273 metabolite level at 100 uM after 1 hr in presence of NADPH; format: ADME; summary of the method: as §3
Liver microsome [19] = test: Drug metabolism in human liver microsomes assessed as BMS-572273 metabolite level at 100 uM after 1 hr in presence of NADPH; format: ADME; summary of the method: as §3
Hepatocyte [20] = test: Detection of compound level in rat hepatocytes treated with 25 uM of BMS-562086 after 3 hrs by LC-MS/MS analysis; format: ADME, cell-based; summary of the method: as §2
Hepatocyte [21] = test: Detection of compound level in human cryopreserved hepatocytes treated with 25 uM of BMS-562086 after 3 hrs by LC-MS/MS analysis; format: ADME, cell-based; summary of the method: as §2
[22] = Drug metabolism in mouse hepatocytes at 25 uM after 3 hrs by LC-MS/MS analysis; format: ADME, cell-based, Hepatocyte; summary of the method: as §1
[23] = Drug metabolism in beagle dog hepatocytes at 25 uM after 3 hrs by LC-MS/MS analysis; format: ADME, cell-based, Canis lupus familiaris, Hepatocyte; summary of the method: as §2
[24] = Drug metabolism in cynomolgus monkey cryopreserved hepatocytes at 25 uM after 3 hrs by LC-MS/MS analysis; format: ADME, cell-based, Macaca fascicularis, Hepatocyte; summary of the method: as §2
[25] = Drug metabolism in human cryopreserved hepatocytes at 25 uM after 3 hrs by LC-MS/MS analysis; format: ADME, cell-based, Hepatocyte; summary of the method: as §1
[26] = Drug metabolism in mouse hepatocytes assessed as DPH-123554 metabolite level at 25 uM after 3 hrs by LC-MS/MS analysis; format: ADME, cell-based, Hepatocyte; summary of the method: as §1
[27] = Drug metabolism in rat hepatocytes assessed as DPH-123554 metabolite level at 25 uM after 3 hrs by LC-MS/MS analysis; format: ADME, cell-based, Hepatocyte; summary of the method: as §1
[28] = Drug metabolism in cynomolgus monkey cryopreserved hepatocytes assessed as DPH-123554 metabolite level at 25 uM after 3 hrs by LC-MS/MS analysis; format: ADME, cell-based, Macaca fascicularis, Hepatocyte; summary of the method: as §2
[29] = Drug metabolism in human cryopreserved hepatocytes assessed as DPH-123554 metabolite level at 25 uM after 3 hrs by LC-MS/MS analysis; format: ADME, cell-based, Hepatocyte; summary of the method: as §1
[30] = Drug metabolism in mouse hepatocytes assessed as DPH-124921 metabolite level at 25 uM after 3 hrs by LC-MS/MS analysis; format: ADME, cell-based, Hepatocyte; summary of the method: as §1
[31] = Detection of compound level in mouse liver microsomes treated with BMS-562086 by LC-MS/MS analysis
Liver microsome [32] = test: Detection of compound level in rat liver microsomes treated with 100 uM of BMS-562086 after 1 hr by LC-MS/MS analysis
Liver microsome [33] = test: Detection of compound level in human liver microsomes treated with 100 uM of BMS-562086 after 1 hr by LC-MS/MS analysis
Liver microsome [34] = test: Detection of compound level in beagle dog liver microsomes treated with 100 uM of BMS-562086 after 1 hr by LC-MS/MS analysis

- Drug metabolism [1]: metabolite_detected
- Drug metabolism [2]: metabolite_detected
- Drug metabolism [3]: metabolite_detected
- Drug metabolism [4]: metabolite_detected
- Drug metabolism [5]: metabolite_detected
- Drug metabolism [6]: metabolite_detected
- Drug metabolism [7]: metabolite_detected
- Drug metabolism [8]: metabolite_detected
- Drug metabolism (Liver microsome [9]): metabolite_detected
- Drug metabolism [10]: metabolite_detected
- Drug metabolism (Liver microsome [11]): metabolite_detected
- Drug metabolism [12]: metabolite_detected
- Drug metabolism (Liver microsome [13]): metabolite_detected
- Drug metabolism (Liver microsome [14]): metabolite_detected
- Drug metabolism [15]: metabolite_detected
- Drug metabolism (Liver microsome [16]): metabolite_detected
- Drug metabolism [17]: metabolite_detected
- Drug metabolism [18]: metabolite_detected
- Drug metabolism (Liver microsome [19]): metabolite_detected
- Drug metabolism (Hepatocyte [20]): metabolite_detected
- Drug metabolism (Hepatocyte [21]): metabolite_detected
- Drug metabolism [22]: metabolite_detected
- Drug metabolism [23]: metabolite_detected
- Drug metabolism [24]: metabolite_detected
- Drug metabolism [25]: metabolite_detected
- Drug metabolism [26]: metabolite_detected
- Drug metabolism [27]: metabolite_detected
- Drug metabolism [28]: metabolite_detected
- Drug metabolism [29]: metabolite_detected
- Drug metabolism [30]: metabolite_detected
- Drug metabolism [31]: metabolite_detected
- Drug metabolism (Liver microsome [32]): metabolite_detected
- Drug metabolism (Liver microsome [33]): metabolite_detected
- Drug metabolism (Liver microsome [34]): metabolite_detected
SMILES: CC[C@@H](C)Nc1nc(C)nc2c(-c3ccc(OC)nc3C)c(C)nn12 [PEXACERFONT]
